# Most compounds without a hit are left out; they make up all but 2% or so of the library.
# ARNT-TACC3 inh: disrupts binding between human ARNT and TACC3 | AID 623870 | inhibition, % at 9.99 µM | actives 0.66% (n = 390,000) | AlphaScreen His-ARNT PAS-B/GST-TACC3 binding, luminescence; TACC3 fragment carries E629A point mutation | Q9Y6A5;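 active = mean inhibition of replicates at least 50% and at least half of replicates each reaching 50%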;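 note: 0% = complete ARNT plus TACC3 wells and 100% = ARNT alone without TACC3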
# NSD2 inh: inhibitors of human histone methyltransferase NSD2; NSD2 peptide methylation, AlphaScreen, 120 min; actives 0.54% (n = 310,000); inhibition, % at 12.5 µM; O96028; in the data active = inhibition above about 50%
# SR-BI DiI-HDL act: enhances SR-BI lipid uptake from DiI-HDL | activation, % at 12.5 µM | AID 504775 | actives 0.096% (n = 320,000) | CHO ldlA[mSR-BI] cells, DiI-HDL uptake fluorescence, 3 h; 100 = double the neutral-control signal;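 active = mean replicate activation of at least 60% and every replicate at or above 60%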;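 note: 0% = median plate neutral-control signal and 100% = twice that signal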
#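 Assay system: LDL receptor-deficient CHO ldlA cells overexpressing murine SR-BI / Medium: BSA-supplemented, HEPES-buffered Ham's F12, pH 7.4 / Probe or stimulus: DiI-labelled HDL at 10 µg/mL final / Timing: compound with DiI-HDL co-incubation, 3 h at 37 °C / Technique: bottom-read cell fluorescence after medium removal, ex 550/em 595 nm / Measure: HDL uptake via cellular fluorescence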
# SR-BI HDL uptake: mouse SR-BI HDL lipid transfer inhibition; Q61009; ldlA[mSR-BI] CHO cells, DiI-HDL uptake fluorescence, 3 h; inhibition, % at 12.5 µM; actives 0.96% (n = 320,000); AID 488896;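 active = mean replicate inhibition of at least 70% and a set share of replicates each scoring 70 or more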;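 note: 0% = median of neutral control wells and 100% = median of positive control wells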
# Xi reactivation: reactivates the inactive X chromosome in mouse fibroblasts; XiGFP mouse fibroblasts, % GFP-positive cells imaging, 3 d; cells co-treated with 5-aza-dC sensitizer; scaled so ellipticine positive control = 100%; activation, % at 7.58 µM; AID 743238; actives 0.055% (n = 360,000);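 active = mean normalized replicate activation at least 10% and every replicate at or above 10%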;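 note: 0% = median of on-plate neutral control wells and 100% = ellipticine 6 µM median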
#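 System: 68-5-11 XiGFP fibroblast line; Timing: 3 days compound exposure; Compound dosing: one concentration, pinned; Benchmarks: positive control ellipticine, 6 µM final; Buffer or medium: DMEM containing 5-aza-dC.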
# HGIII-sPLA2 inh: Blocks human group III sPLA2 activity; QFRET BODIPY PC-A2 liposome hydrolysis, fluorescence; inhibition, % at 12.2 µM; actives 0.56% (n = 370,000); AID 743126;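 active = inhibition above mean plus 3 SD of compounds lying within the high and low control bounds, cut at about 19% in these data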;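 note: 0% = median of test compound wells and 100% = no enzyme DMSO wells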
# ARNT Alpha ctr: interferes with AlphaScreen signal, flagging false ARNT-TACC3 hits; AC50, µM (doses to about 68 µM), for inactives: at the top dose activity change, negative = signal decrease; AID 651705; His-ARNT PASB-GST AlphaScreen artifact counter-screen, luminescence; actives 50% (n = 1,200); shares compounds with ARNT-TACC3 inh;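 active = every separate test run was called active for a drop in luminescence, with AC50 within twice the top valid dose, actives reach about 71 µM in these data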
# An asterisk follows results filed as active; / = not tested or not shown; [ ] = dose if it differs, or a comment.
SMILES,ARNT-TACC3 inh,NSD2 inh,SR-BI DiI-HDL act,SR-BI HDL uptake,Xi reactivation,HGIII-sPLA2 inh,ARNT Alpha ctr
Cc1sc2ncnc(N/N=C/c3ccccc3O)c2c1C,54*,-1,-116,116*,0,4,41µM*
Oc1c(C(c2ccccn2)N2CCCCC2)cc(Cl)c2cccnc12 (configuration not stated),69*,32,55,-55,/,10,8.1µM*
C=CCN1C(=O)[C@@H](CC(=O)N2CCCC2)[C@]2(C(=O)OCC)CCCCC/C=C/12,/,/,/,/,/,4,/
COc1ccc(-c2csc(C3=C(O)CN(Cc4ccc(S(N)(=O)=O)cc4)C3=N)n2)cc1OC,1,-4,-8,8,/,-14,/
Cc1ccc2[nH]c3c(c2c1)CCCC3NCCO (configuration not stated),43*,49,2,-2,0,14,-22%
Cc1ccc(-n2c(C)cc(/C=N/NC(=O)c3ccncc3)c2C)cc1,6,26,-30,30,/,3,/
COc1ccc(C)cc1NC(=O)C(OC(=O)c1ccc(Cl)c(S(=O)(=O)N(C)c2ccccc2)c1)c1ccccc1 (configuration not stated),0,1,6,-6,0,3,/
O=C(NCCc1ccccc1)c1ccc(-c2cccnc2)c2ccoc12,/,-2,/,/,0,1,/
O=C1CN(C(=O)COC(=O)c2ccc([N+](=O)[O-])o2)c2ccccc2N1,42*,23,-5,5,0,13,-1%
Cn1c(Cn2c3ccccc3c3ccccc32)n[nH]c1=S,-8,4,20,-20,0,7,/
CC(=O)Nc1cccc(C(=O)O)n1,59*,-4,15,-15,0,0,-20%
C[C@H](CO)N1C[C@H](C)[C@@H](CN(C)C(=O)Nc2ccc(F)cc2)Oc2ncc(C3=CCCC3)cc2C1=O,-7,/,/,/,0,/,/
CNC(=O)C[C@H]1CC[C@H]2[C@H](COc3ccc(NS(=O)(=O)c4ccccc4C)cc3C(=O)N2C)O1,1,/,/,/,0,/,/
Cc1ccccc1NC(=O)CSc1ccc(-c2ccccn2)nn1,61*,-5,-37,37,0,-2,35µM*
C[C@H](CO)N1C[C@H](C)[C@H](CN(C)C(=O)Nc2cccc3ccccc23)OCCCC[C@H](C)Oc2ccc(NC(=O)CCCN(C)C)cc2C1=O,59*,/,/,/,0,/,-23%[38 µM]
CCOc1cccc(/C=N/NC(=O)c2cc(-c3cccn3C)n[nH]2)c1O,51*,-6,-104,104*,0,-11,-31%
Cc1ccc2nc(-c3ccccn3)c(NC3CCCC3)n2c1,61*,/,-30,30,0,19,32µM*
CC1CCN(CCCCOc2cccc(C(C)C)c2)CC1,-10,20,-3,3,0,3,/
COc1cc(NC(=O)C(=O)Nc2ccc3nc4n(c(=O)c3c2)CCCCC4)cc(OC)c1OC,50*,0,/,/,0,5,-7%
COc1ccc(C(=O)c2cnc3cc4c(cc3c2C)OCO4)cc1,-3,3,-19,19,/,-4,/
CCNc1ccc(N=Nc2c(C)n(C)n(-c3ccccc3)c2=O)cc1,/,5,-13,13,0,7,/
CCCC(=O)NC(c1ccco1)c1cc([N+](=O)[O-])c2cccnc2c1O (configuration not stated),59*,7,22,-22,0,11,30µM*
Nc1ccccc1C(=O)N=Nc1[nH]c(N)c2ccccc12,62*,1,29,-29,0,2,56µM*
C=CCCC(=O)Nc1nc(C)c(-c2csc(Nc3ccc(Cl)cc3Cl)n2)s1,-13,/,-70,70,0,2,/
Cc1cc(=O)[nH]c(-n2ncc(C#N)c2N)n1,56*,0,8,-8,0,-5,-13%
SMILES,ARNT-TACC3 inh,NSD2 inh,SR-BI DiI-HDL act,SR-BI HDL uptake,Xi reactivation,HGIII-sPLA2 inh,ARNT Alpha ctr
CCC(=O)N(C)C[C@H]1Oc2cc(C#CCN(C)C)ccc2S(=O)(=O)N([C@H](C)CO)C[C@H]1C,-17,/,/,/,-1,/,/
CC1CCN(C(=O)COC(=O)c2ccc([N+](=O)[O-])o2)CC1,18*,48,38,-38,0,0,-5%
CCCCOc1ccc(CSCCN)cc1Cl,2,3,0,0,0,19,/
CO[C@H]1CN(C)C(=O)c2cc(NC(=O)C3CCC3)ccc2OC[C@H](C)N(C(=O)CN(C)C)C[C@@H]1C,0,/,/,/,0,/,/
CC(C)(C)C1=CC(=Nc2ccccc2N)C=C(C(C)(C)C)C1=O,54*,39,-41,41,0,-5,1.5µM*
Cc1cc(=O)[nH]c(N/N=C/c2ccccn2)n1,19,-3,-1,1,0,11,/
CCOC(=O)C1=C(N)n2c(s/c(=C\c3ccncc3)c2=O)=C(C(=O)OCC)C1c1ccncc1 (configuration not stated),/,-1,1,-1,0,-1,/
COc1ccc(C(=O)N/C(=C\c2ccco2)C(=O)NCCCn2ccnc2)cc1,19,-3,-7,7,0,1,/
C#CCOCCOCCOCCNc1nc(N2CCN(C(=O)[C@H](CCC(=O)O)n3cc([C@@H](N)[C@H](C)CC)nn3)CC2)nc(N2CCN(C(=O)[C@H](CCC(=O)O)n3cc([C@@H](N)CCSC)nn3)CC2)n1,4,/,13,-13,1,3,/
c1ccc(-c2cnc(-c3ccccn3)nn2)cc1,65*,/,-26,26,2,2,32µM*
COc1ccc(CNC(=O)C2CCN(c3cc(C(=O)Nc4cccc(OC)c4)ccn3)CC2)cc1,-7,-4,-69,69,0,-19,/
O=C(Cc1ccccn1)NCC[C@H]1CC[C@H](NS(=O)(=O)c2ccc(Cl)cc2)[C@@H](CO)O1,4,/,/,/,0,/,/
CN1CCN(S(=O)(=O)c2cccc(C(=O)Nc3sccc3C(N)=O)c2)CC1,46*,6,18,-18,0,-4,44µM*
CN(C)c1ccc(C(=O)OCc2ccccc2)cc1,/,-3,5,-5,/,12,/
O=C(N[C@@H]1CC[C@@H](CCn2cc(-c3ccccn3)nn2)O[C@H]1CO)c1cccnc1,71*,/,/,/,0,/,37µM*
O=S1(=O)N=C(N(CCO)/N=C/C=C/c2ccccc2)c2ccccc21,55*,-3,-17,17,0,-14,39µM*
CCOc1cc(CNCc2ccccn2)cc(Cl)c1OC,53*,-8,-13,13,0,6,-30%
Cc1ccccc1CNc1nc(-c2ccccn2)nnc1-c1ccccc1,/,/,/,/,/,/,3.1µM*
O=C(C[C@H]1CC[C@@H]2[C@H](COC[C@H](O)CN2C(=O)Nc2ccc(F)cc2)O1)NC1CCC1,1,/,/,/,0,/,/
COc1cccc(CNC(=O)CSc2nnc3c(n2)[nH]c2ccc(OC)cc23)c1,0,/,/,/,0,7,/
CCN(C(=O)CSc1nccn1C)c1cccc2ccccc12,68*,-1,-13,13,0,1,3%

# Assay outcomes from PubChem.
